Reference: ChEMBL document CHEMBL2412989, “Antiproliferative activity on human prostate carcinoma cell lines of new peptidomimetics containing the spiroazepinoindolinone scaffold” (Bioorg Med Chem, 2013)
Calls of active or inactive are those of the source. The calls are words filed in the database; no cut-off is given here.

Legend:
[1] = Agonist activity at GHS-R1a in rat pituitary cells; type: cell-based; details: Pituitary gland cell
[2] = system: DU-145; assay: Antiproliferative activity against human DU145 cells assessed as growth inhibition at 10^-6 M after 48 hrs by BrdU-incorporation assay relative to untreated cells; type: functional; details: DU-145, 48 h, read-out: GI
In short: (§1)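 DU145 prostate carcinoma cells (ATCC) kept in RPMI 1640/5% FBS. 5 × 10^4 cells/well seeded, 24 h at 37 °C, 5% CO2. Medium then replaced by RPMI 1640/5% charcoal-stripped FBS with compound. BrdU added 4 h before end of incubation. Fixed cells probed with Eu-conjugated anti-BrdU (0.5 µg/mL), time-resolved fluorescence read. Cell-free wells used as blank. Mean of ≥3 experiments, 8 replicates each, expressed vs untreated cells.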

[3] = system: DU-145; assay: Antiproliferative activity against human DU145 cells assessed as growth inhibition at 10^-9 M after 48 hrs by BrdU-incorporation assay relative to untreated cells; type: functional; details: DU-145, 48 h, read-out: GI; in short: as §1
[4] = target: T1, Growth hormone secretagogue receptor type 1 (Homo sapiens, UniProt Q92847); assay: Induction of GHS-R1a-mediated ERK1/2 phosphorylation in human DU145 cells at 10^-6 M after 10 mins by Western blot analysis in presence of D-Lys-GHRP-6; type: cell-based; details: DU-145
T1 sequence (Q92847 whole entry): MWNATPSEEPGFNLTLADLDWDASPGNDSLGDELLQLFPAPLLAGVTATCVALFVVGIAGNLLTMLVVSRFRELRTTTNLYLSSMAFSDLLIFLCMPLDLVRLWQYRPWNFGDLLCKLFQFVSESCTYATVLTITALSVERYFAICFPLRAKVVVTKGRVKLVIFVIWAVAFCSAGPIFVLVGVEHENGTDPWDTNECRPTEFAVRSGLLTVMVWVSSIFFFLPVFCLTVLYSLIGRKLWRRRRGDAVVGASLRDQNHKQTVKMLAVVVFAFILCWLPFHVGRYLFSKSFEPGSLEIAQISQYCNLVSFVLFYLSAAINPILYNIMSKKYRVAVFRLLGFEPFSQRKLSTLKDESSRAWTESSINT
In short: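 Western blot of ERK1/2 phosphorylation in 16 h serum-starved DU145 cells. Cells pretreated 1 h with 10^-6 M D-Lys3-GHRP-6, then exposed 10 min to compound. pERK1/2 (1:150) and total ERK1/2 (1:1000) antibodies, overnight 4 °C, peroxidase secondary. Mean ± SD, three independent experiments, one-way ANOVA.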

[5] = target: T1, Growth hormone secretagogue receptor type 1; assay: Induction of GHS-R1a-mediated ERK1/2 phosphorylation in human DU145 cells at 10^-9 to 10^-6 M after 10 mins by Western blot analysis; type: cell-based; details: DU-145
In short: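 DU145 cells serum-starved 16 h, then exposed to compound (10^-6 or 10^-9 M) for 10 min. Lysed in T-PER with protease inhibitors, protein by BCA. SDS-PAGE, nitrocellulose transfer, 5% milk/TBST block. Probed overnight at 4 °C with anti-pERK1/2 (1:150) and anti-ERK1/2 (1:1000), then peroxidase secondary 2 h RT. Mean ± SD of three independent experiments, one-way ANOVA.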

[6] = system: DU-145; assay: Antiproliferative activity against human DU145 cells assessed as growth inhibition at 10^-6 M after 48 hrs by BrdU-incorporation assay relative to untreated cells in presence of GHS-R1a antagonist D-Lys-GHRP-6; type: functional, cell-based
In short: (§2)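 BrdU-incorporation proliferation assay in DU145 cells. Cells seeded at 5 × 10^4/well, 24 h, then switched to RPMI 1640/5% charcoal-stripped FBS containing compound together with GHS-R1a antagonist D-Lys3-GHRP-6 at 10^-6 M. BrdU pulse 4 h before end. Eu-anti-BrdU time-resolved fluorescence, blank from cell-free wells. Mean of ≥3 experiments in 8 replicates, relative to untreated cells.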

[7] = system: DU-145; assay: Antiproliferative activity against human DU145 cells assessed as growth inhibition at 10^-9 M after 48 hrs by BrdU-incorporation assay relative to untreated cells in presence of GHS-R1a antagonist D-Lys-GHRP-6; type: functional, cell-based; in short: as §2
[8] = target: T1, Growth hormone secretagogue receptor type 1; assay: Agonist activity at GHS-R1a (unknown origin)

| SMILES | inhibition of growth at 1 µM [2] | inhibition of growth at 0.001 µM [3] | other results |
| --- | --- | --- | --- |
| CC(C)(N)C(=O)N[C@H](COCc1ccccc1)C(=O)N1CCC2(CC1)CN(S(C)(=O)=O)c1ccccc12 [IBUTAMOREN] |  |  | EC50 [1]: 1.3 nM |
| CC(C)(N)C(=O)N[C@H](Cc1c[nH]c2ccccc12)C(=O)N1CCC[C@@]2(CC1)C(=O)Nc1ccccc12 | -5.5% | -4.8% |  |
| CC(C)(N)C(=O)N[C@@H](Cc1c[nH]c2ccccc12)C(=O)N1CCC[C@]2(CC1)C(=O)Nc1ccccc12 | -15% | -10% |  |
| CC(=O)NC(C)(C)C(=O)N[C@@H](Cc1c[nH]c2ccccc12)C(=O)N1CCC[C@@]2(CC1)C(=O)Nc1ccccc12 | 2.1% | 1.2% |  |
| CC(C)(N)C(=O)N[C@@H](Cc1c[nH]c2ccccc12)C(=O)N1CCC[C@@]2(CC1)C(=O)Nc1ccccc12 | -27% | -20% | Activity [4]: inactive; Activity [5]: Active; growth inhibition (GI) [6]: inactive; growth inhibition (GI) [7]: inactive |
| CCCCCCCC(=O)OC[C@H](NC(=O)CNC(=O)[C@@H](N)CCCNC(=N)N)C(=O)N[C@@H](CO)C(=O)N[C@@H](Cc1ccccc1)C(=O)N[C@@H](CC(C)C)C(=O)N[C@@H](CO)C(=O)N1CCC[C@H]1C(=O)N[C@@H](CCC(=O)O)C(=O)N[C@@H](Cc1cnc[nH]1)C(=O)N[C@@H](CCC(N)=O)C(=O)N[C@@H](CCCCN)C(=O)N[C@@H](C)C(=O)N[C@@H](CCC(N)=O)C(=O)N[C@@H](CCC(N)=O)C(=O)N[C@@H](CCCNC(=N)N)C(=O)N[C@@H](CCCCN)C(=O)N[C@@H](CCC(=O)O)C(=O)N[C@@H](CO)C(=O)N[C@@H](CCCCN)C(=O)N[C@@H](CCCCN)C(=O)N1CCC[C@H]1C(=O)N1CCC[C@H]1C(=O)N[C@@H](C)C(=O)N[C@@H](CCCCN)C(=O)N[C@@H](CC(C)C)C(=O)N[C@@H](CCC(N)=O)C(=O)N1CCC[C@H]1C(=O)O [GHRELIN] | -25% | -38% | Activity [5]: Active; growth inhibition (GI) [6]: inactive; growth inhibition (GI) [7]: inactive |
| CC(C)(N)C(=O)N[C@H](Cc1c[nH]c2ccccc12)C(=O)N1CCC[C@]2(CC1)C(=O)Nc1ccccc12 | 9.7% | -2.4% |  |
| CC(C)(N)C(=O)N[C@H](Cc1c[nH]c2ccccc12)C(=O)N1CCC2(CC1)C[C@H](O)c1ccccc12 |  |  | EC50 [8]: 0.6 nM |
